# Data: ChEMBL document CHEMBL3351537, “Design, synthesis and biological evaluation of 4-fluoropyrrolidine-2-carbonitrile and octahydrocyclopenta[b]pyrrole-2-carbonitrile derivatives as dipeptidyl peptidase IV inhibitors” (Eur J Med Chem, 2014)
# The source made the active and inactive calls. The calls are words filed in the database; no cut-off is given here.
# Columns and labels:
# Dipeptidyl peptidase 2 = Dipeptidyl peptidase 2 (Homo sapiens, UniProt Q9UHL4); experiment: Inhibition of DPP7 (unknown origin) expressed in baculovirus expression system using Nle-Pro-AMC as substrate by continuous fluorometric assay
# Dipeptidyl peptidase 8 = Dipeptidyl peptidase 8 (Homo sapiens, UniProt Q6V1X1); experiment: Inhibition of DPP8 (unknown origin) expressed in baculovirus expression system using Ala-Pro-AMC as substrate by continuous fluorometric assay
# Dipeptidyl peptidase 9 = Dipeptidyl peptidase 9 (Homo sapiens, UniProt Q86TI2); experiment: Inhibition of DPP9 (unknown origin) expressed in baculovirus expression system using Ala-Pro-AMC as substrate by continuous fluorometric assay
# Prolyl endopeptidase FAP = molecular target: T1, Prolyl endopeptidase FAP (Homo sapiens, UniProt Q12884); experiment: Inhibition of FAP (unknown origin) expressed in baculovirus expression system using Nle-Pro-AMC as substrate by continuous fluorometric assay
# T1 sequence (Q12884 whole entry): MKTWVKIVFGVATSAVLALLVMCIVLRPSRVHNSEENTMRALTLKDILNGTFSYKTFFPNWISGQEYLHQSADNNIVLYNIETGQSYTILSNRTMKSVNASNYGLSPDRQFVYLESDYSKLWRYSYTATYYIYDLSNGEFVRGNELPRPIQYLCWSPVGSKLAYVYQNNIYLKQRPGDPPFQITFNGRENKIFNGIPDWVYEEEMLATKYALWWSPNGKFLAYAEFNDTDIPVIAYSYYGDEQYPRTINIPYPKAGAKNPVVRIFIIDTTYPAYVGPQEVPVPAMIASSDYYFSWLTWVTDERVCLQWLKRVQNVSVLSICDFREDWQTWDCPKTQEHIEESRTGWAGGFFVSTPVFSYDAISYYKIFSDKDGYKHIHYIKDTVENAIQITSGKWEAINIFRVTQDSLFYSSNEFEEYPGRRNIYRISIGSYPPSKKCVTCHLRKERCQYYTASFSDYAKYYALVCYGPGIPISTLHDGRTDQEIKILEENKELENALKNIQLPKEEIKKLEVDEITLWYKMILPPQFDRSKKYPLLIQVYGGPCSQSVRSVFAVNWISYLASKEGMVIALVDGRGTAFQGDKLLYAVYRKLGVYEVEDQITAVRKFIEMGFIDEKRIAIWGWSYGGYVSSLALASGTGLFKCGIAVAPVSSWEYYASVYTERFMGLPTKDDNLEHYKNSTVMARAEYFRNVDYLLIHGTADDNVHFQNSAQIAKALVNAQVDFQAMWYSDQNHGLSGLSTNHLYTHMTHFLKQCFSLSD
# Mus musculus [1] = experiment: Reduction in glucose excursion in ICR mouse compound administered as single dose measured at 15 mins post dose by oral glucose tolerance test; assay type: functional, organism-based
# How it was run: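 Fasted ICR mice (16 h) given a single oral dose, 5 or 15 mg/kg in 0.5% methylcellulose (10 mL/kg). Oral glucose challenge 2.5 g/kg given 30 min later. Blood glucose read at 0, 15, 30, 60, 90 and 120 min for AUC. Vehicle control included; mean ± SE, Student's t-test.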
# Mus musculus [2] = experiment: Reduction in fasting blood glucose level in C57BKS db/db mouse at 15 mg/kg/day, po (Rvb =23.0 +/- 1.0 mM); assay type: functional
# Mus musculus [3] = experiment: Reduction in plasma triglyceride content in C57BKS db/db mouse at 15 mg/kg/day, po (reference value: 1.01 +/- 0.09 mM); assay type: functional
# Mus musculus [4] = experiment: Reduction in free fatty acid in C57BKS db/db mouse at 15 mg/kg/day, po (reference value: 1.46 +/- 0.10 mM); assay type: functional
# Mus musculus [5] = experiment: Reduction in random blood glucose level in C57BKS db/db mouse at 15 mg/kg/day, po (Rvb =23.3 +/- 1.0 mM); assay type: functional
# Mus musculus [6] = experiment: Reduction in total cholesterol content in C57BKS db/db mouse at 15 mg/kg/day, po; assay type: functional, organism-based
# [7] = Tmax in Sprague-Dawley rat at 20 mg/kg, po; assay type: ADME, organism-based; set-up: dose 20 mg/kg, route oral; settings: in vivo
# How it was run: (§1)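 SD rats dosed orally or intravenously. Blood sampled after dosing and spun to plasma. Plasma deproteinized with methanol containing internal standard, centrifuged, supernatant diluted in methanol and centrifuged again. Compound levels measured by LC/MS/MS. PK parameters were derived from these plasma concentrations.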
# [8] = Cmax in Sprague-Dawley rat at 20 mg/kg, po; assay type: ADME, organism-based; set-up: dose 20 mg/kg, route oral; settings: in vivo; how it was run: as §1
# [9] = AUC (0 to t) in Sprague-Dawley rat at 20 mg/kg, po; assay type: ADME, organism-based; set-up: dose 20 mg/kg, route oral; settings: plasma; how it was run: as §1
# Rattus norvegicus [10] = experiment: AUC (0 to infinity) in Sprague-Dawley rat at 20 mg/kg, po; assay type: ADME, organism-based, Plasma; set-up: time infinity, dose 20 mg/kg, route oral; settings: in vivo; how it was run: as §1
# [11] = Mean residence time in Sprague-Dawley rat at 20 mg/kg, po; assay type: ADME, organism-based; set-up: dose 20 mg/kg, route oral; settings: in vivo; how it was run: as §1
# [12] = Half life in Sprague-Dawley rat at 20 mg/kg, po; assay type: ADME, organism-based; set-up: dose 20 mg/kg, route oral; settings: in vivo; how it was run: as §1
# Rattus norvegicus [13] = experiment: Oral bioavailability in Sprague-Dawley rat at 20 mg/kg; assay type: ADME, organism-based; settings: in vivo; how it was run: as §1
# [14] = Tmax in Sprague-Dawley rat at 10 mg/kg, iv; assay type: ADME, organism-based; set-up: dose 10 mg/kg, route intravenous; settings: in vivo; how it was run: as §1
# [15] = Cmax in Sprague-Dawley rat at 10 mg/kg, iv; assay type: ADME, organism-based; set-up: dose 10 mg/kg, route intravenous; settings: in vivo; how it was run: as §1
# [16] = AUC (0 to t) in Sprague-Dawley rat at 10 mg/kg, iv; assay type: ADME, organism-based; set-up: dose 10 mg/kg, route intravenous; settings: plasma; how it was run: as §1
# Rattus norvegicus [17] = experiment: AUC (0 to infinity) in Sprague-Dawley rat at 10 mg/kg, iv; assay type: ADME, organism-based, Plasma; set-up: time infinity, dose 10 mg/kg, route intravenous; settings: in vivo; how it was run: as §1
# [18] = Mean residence time in Sprague-Dawley rat at 10 mg/kg, iv; assay type: ADME, organism-based; set-up: dose 10 mg/kg, route intravenous; settings: in vivo; how it was run: as §1
# [19] = Half life in Sprague-Dawley rat at 10 mg/kg, iv; assay type: ADME, organism-based; set-up: dose 10 mg/kg, route intravenous; settings: in vivo; how it was run: as §1
# [20] = Apparent clearance in Sprague-Dawley rat at 10 mg/kg, iv; assay type: ADME, organism-based; set-up: dose 10 mg/kg, route intravenous; settings: in vivo, read-out: CL(app) (converted); how it was run: as §1
# [21] = molecular target: T2, Voltage-gated inwardly rectifying potassium channel KCNH2 (Homo sapiens, UniProt Q12809); experiment: Inhibition of human ERG expressed in CHO cells after 20 mins by patch clamp assay; assay type: cell-based
# [22] = molecular target: T2, Voltage-gated inwardly rectifying potassium channel KCNH2; experiment: Inhibition of human ERG expressed in CHO cells after 20 mins by thallium assay; assay type: cell-based
# How it was run: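 CHO-hERG-ZG cells grown with 100 μg/mL G418 and 100 μg/mL hygromycin B, then seeded and incubated 16–18 h at 37 °C. Cells held in loading buffer 90 min in the dark at RT, switched to assay buffer, and exposed to compound 20 min in the dark at RT. FluxOR thallium flux read on FDSS: baseline to 10 s, stimulus buffer added at 10 s, recording to 180 s.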
# Cytochrome P450 3A4 = Cytochrome P450 3A4 (Homo sapiens, UniProt P08684); experiment: Inhibition of CYP3A4 (unknown origin); assay type: ADME
# Cytochrome P450 2C9 = Cytochrome P450 2C9 (Homo sapiens, UniProt P11712); experiment: Inhibition of CYP2C9 (unknown origin); assay type: ADME
# [23] = Tmax in Sprague-Dawley rat at 50 mg/kg, po; assay type: ADME, organism-based; set-up: dose 50 mg/kg, route oral; settings: in vivo; how it was run: as §1
# [24] = Cmax in Sprague-Dawley rat at 50 mg/kg, po; assay type: ADME, organism-based; set-up: dose 50 mg/kg, route oral; settings: in vivo; how it was run: as §1
# [25] = AUC (0 to t) in Sprague-Dawley rat at 50 mg/kg, po; assay type: ADME, organism-based; set-up: dose 50 mg/kg, route oral; settings: plasma; how it was run: as §1
# Rattus norvegicus [26] = experiment: AUC (0 to infinity) in Sprague-Dawley rat at 50 mg/kg, po; assay type: ADME, organism-based, Plasma; set-up: time infinity, dose 50 mg/kg, route oral; settings: in vivo; how it was run: as §1
# [27] = Mean residence time in Sprague-Dawley rat at 50 mg/kg, po; assay type: ADME, organism-based; set-up: dose 50 mg/kg, route oral; settings: in vivo; how it was run: as §1
# [28] = Half life in Sprague-Dawley rat at 50 mg/kg, po; assay type: ADME, organism-based; set-up: dose 50 mg/kg, route oral; settings: in vivo; how it was run: as §1
# Rattus norvegicus [29] = experiment: Oral bioavailability in Sprague-Dawley rat at 50 mg/kg; assay type: ADME, organism-based; settings: in vivo; how it was run: as §1
# [30] = Tmax in Sprague-Dawley rat at 20 mg/kg, iv; assay type: ADME, organism-based; set-up: dose 20 mg/kg, route intravenous; settings: in vivo; how it was run: as §1
# [31] = Cmax in Sprague-Dawley rat at 20 mg/kg, iv; assay type: ADME, organism-based; set-up: dose 20 mg/kg, route intravenous; settings: in vivo; how it was run: as §1
# [32] = AUC (0 to t) in Sprague-Dawley rat at 20 mg/kg, iv; assay type: ADME, organism-based; set-up: dose 20 mg/kg, route intravenous; settings: plasma; how it was run: as §1
# Rattus norvegicus [33] = experiment: AUC (0 to infinity) in Sprague-Dawley rat at 20 mg/kg, iv; assay type: ADME, organism-based, Plasma; set-up: dose 20 mg/kg, route intravenous, time infinity; settings: in vivo; how it was run: as §1
# [34] = Mean residence time in Sprague-Dawley rat at 20 mg/kg, iv; assay type: ADME, organism-based; set-up: dose 20 mg/kg, route intravenous; settings: in vivo; how it was run: as §1
# [35] = Half life in Sprague-Dawley rat at 20 mg/kg, iv; assay type: ADME, organism-based; set-up: dose 20 mg/kg, route intravenous; settings: in vivo; how it was run: as §1
# Rattus norvegicus [36] = experiment: Apparent clearance in Sprague-Dawley rat at 20 mg/kg, iv; assay type: ADME, organism-based; set-up: dose 20 mg/kg, route intravenous; settings: in vivo; how it was run: as §1
# T2 sequence (Q12809 whole entry): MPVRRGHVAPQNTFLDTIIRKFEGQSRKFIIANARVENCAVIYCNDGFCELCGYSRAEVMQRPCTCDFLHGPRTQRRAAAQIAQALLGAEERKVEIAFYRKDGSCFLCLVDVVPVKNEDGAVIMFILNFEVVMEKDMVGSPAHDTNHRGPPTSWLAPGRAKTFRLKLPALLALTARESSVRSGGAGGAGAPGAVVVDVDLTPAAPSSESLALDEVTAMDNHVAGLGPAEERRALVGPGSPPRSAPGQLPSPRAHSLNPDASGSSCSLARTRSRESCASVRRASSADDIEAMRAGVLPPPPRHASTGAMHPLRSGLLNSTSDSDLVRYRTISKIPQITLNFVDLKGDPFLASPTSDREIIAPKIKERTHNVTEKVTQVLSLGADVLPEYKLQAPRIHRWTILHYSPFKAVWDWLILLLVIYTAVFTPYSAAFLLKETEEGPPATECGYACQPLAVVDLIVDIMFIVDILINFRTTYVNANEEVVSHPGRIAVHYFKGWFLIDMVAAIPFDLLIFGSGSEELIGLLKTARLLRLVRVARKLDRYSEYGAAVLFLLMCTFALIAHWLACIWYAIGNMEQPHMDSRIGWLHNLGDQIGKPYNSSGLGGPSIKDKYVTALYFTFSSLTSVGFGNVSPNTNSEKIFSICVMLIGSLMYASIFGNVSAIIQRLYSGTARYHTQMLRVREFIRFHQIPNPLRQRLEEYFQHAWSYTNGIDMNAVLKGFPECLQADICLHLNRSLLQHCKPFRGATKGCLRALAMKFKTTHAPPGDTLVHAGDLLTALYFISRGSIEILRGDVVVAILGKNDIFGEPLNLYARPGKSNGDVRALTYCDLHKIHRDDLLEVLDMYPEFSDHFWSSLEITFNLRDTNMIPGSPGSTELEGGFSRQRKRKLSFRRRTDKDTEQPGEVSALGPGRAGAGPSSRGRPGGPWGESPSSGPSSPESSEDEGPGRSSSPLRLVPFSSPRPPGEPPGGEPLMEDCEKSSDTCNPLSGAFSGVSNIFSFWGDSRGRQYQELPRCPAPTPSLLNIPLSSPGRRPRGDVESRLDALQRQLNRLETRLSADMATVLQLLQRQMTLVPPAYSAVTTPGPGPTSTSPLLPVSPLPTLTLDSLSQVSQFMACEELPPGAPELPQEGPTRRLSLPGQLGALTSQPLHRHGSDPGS
# Chain of Cytochrome P450 3A4 (P08684 whole entry): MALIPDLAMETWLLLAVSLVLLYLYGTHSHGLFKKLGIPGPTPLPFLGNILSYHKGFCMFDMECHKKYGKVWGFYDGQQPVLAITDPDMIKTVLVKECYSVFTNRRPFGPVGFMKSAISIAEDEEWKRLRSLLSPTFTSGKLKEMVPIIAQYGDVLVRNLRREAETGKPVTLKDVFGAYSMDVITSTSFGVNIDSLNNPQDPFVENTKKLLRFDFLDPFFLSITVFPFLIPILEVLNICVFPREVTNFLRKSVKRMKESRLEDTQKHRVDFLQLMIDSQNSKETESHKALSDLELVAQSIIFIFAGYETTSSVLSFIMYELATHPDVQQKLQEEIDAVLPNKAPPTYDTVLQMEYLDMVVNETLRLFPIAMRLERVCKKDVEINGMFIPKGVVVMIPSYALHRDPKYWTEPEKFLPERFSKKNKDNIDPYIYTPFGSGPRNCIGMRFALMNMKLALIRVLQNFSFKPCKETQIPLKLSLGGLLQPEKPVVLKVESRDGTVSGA
# Chain of Cytochrome P450 2C9 (P11712 whole entry): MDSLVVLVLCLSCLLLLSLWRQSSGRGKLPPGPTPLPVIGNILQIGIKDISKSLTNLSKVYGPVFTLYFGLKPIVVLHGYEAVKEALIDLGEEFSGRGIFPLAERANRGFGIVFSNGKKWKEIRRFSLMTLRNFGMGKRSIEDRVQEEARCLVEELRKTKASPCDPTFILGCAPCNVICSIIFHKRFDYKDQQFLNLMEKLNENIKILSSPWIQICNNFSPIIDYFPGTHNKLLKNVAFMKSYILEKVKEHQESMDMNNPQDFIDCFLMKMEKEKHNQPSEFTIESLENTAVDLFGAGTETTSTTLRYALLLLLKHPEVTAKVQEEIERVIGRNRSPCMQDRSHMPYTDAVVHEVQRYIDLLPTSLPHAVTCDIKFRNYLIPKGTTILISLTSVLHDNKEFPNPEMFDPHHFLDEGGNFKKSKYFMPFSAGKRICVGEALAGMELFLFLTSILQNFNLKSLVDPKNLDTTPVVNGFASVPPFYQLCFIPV
# Chain of Dipeptidyl peptidase 9 (Q86TI2 whole entry): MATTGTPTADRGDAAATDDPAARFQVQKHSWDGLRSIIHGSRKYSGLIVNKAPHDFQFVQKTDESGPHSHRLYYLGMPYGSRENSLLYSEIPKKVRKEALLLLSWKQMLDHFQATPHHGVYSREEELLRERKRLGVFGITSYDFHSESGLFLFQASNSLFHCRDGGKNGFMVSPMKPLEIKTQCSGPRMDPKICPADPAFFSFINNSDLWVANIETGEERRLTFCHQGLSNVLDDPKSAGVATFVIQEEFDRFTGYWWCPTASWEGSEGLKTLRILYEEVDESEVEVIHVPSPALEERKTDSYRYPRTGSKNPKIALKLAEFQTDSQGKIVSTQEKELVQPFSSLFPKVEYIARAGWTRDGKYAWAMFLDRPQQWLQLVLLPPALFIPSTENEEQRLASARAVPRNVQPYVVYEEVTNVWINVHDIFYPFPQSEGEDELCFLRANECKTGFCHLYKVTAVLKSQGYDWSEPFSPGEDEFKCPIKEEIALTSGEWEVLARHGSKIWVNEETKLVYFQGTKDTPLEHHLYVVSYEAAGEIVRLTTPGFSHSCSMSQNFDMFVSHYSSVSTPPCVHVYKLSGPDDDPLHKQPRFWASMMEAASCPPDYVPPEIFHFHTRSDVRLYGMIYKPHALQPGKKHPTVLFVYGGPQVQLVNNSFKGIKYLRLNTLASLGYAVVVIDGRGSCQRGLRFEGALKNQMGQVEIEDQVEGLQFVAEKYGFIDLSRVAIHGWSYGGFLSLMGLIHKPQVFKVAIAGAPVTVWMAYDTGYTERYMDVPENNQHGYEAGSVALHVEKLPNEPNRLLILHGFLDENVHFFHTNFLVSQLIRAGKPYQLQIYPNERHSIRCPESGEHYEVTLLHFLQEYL
# Chain of Dipeptidyl peptidase 8 (Q6V1X1 whole entry): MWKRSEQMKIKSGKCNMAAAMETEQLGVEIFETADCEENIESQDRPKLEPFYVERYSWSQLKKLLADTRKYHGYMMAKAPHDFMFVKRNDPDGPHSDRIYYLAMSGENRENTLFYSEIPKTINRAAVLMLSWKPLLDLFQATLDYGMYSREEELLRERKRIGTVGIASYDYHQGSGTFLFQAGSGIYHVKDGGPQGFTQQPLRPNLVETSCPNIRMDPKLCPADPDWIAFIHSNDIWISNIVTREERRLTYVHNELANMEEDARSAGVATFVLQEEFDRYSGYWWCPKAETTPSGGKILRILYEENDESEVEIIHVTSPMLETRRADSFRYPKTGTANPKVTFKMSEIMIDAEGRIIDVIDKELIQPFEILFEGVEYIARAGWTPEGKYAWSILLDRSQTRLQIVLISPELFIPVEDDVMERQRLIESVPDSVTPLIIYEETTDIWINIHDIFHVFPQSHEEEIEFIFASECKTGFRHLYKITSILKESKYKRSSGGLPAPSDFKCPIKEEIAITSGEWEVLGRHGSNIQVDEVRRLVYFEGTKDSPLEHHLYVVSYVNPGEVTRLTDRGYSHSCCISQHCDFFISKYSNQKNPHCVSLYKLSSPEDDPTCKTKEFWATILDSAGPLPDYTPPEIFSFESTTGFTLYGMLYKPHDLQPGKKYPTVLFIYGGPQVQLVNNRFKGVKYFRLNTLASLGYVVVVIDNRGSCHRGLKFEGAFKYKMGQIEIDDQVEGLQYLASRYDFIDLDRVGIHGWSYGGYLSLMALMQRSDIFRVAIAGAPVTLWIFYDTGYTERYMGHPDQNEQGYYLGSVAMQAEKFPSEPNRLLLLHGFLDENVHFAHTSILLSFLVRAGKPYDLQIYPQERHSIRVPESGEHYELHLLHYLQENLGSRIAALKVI
smiles,measurement,setting,value
N#C[C@@H]1C[C@H](F)CN1C(=O)C[C@H](N)Cc1ccc(F)cc1,IC50,Dipeptidyl peptidase 2; read-out: IC50,193 µM
N#C[C@@H]1C[C@H](F)CN1C(=O)C[C@H](N)Cc1ccccc1Cl,IC50,Dipeptidyl peptidase 2; read-out: IC50,130 µM
N#C[C@@H]1C[C@@H]2CCC[C@@H]2N1C(=O)C[C@H](N)Cc1ccccc1,IC50,Dipeptidyl peptidase 2,Not Active
same,IC50,Dipeptidyl peptidase 8,Not Active
same,IC50,Dipeptidyl peptidase 9,108 µM
same,IC50,Prolyl endopeptidase FAP,Not Active
Cc1ccccc1C[C@@H](N)CC(=O)N1C[C@@H](F)C[C@H]1C#N,IC50,Dipeptidyl peptidase 2,Not Active
N#C[C@@H]1C[C@@H]2CCC[C@@H]2N1C(=O)C[C@H](N)Cc1cc(F)c(F)cc1F,Activity,Mus musculus [1],Dose-dependent effect
same,Activity,Mus musculus [2],19.7 mM
same,Activity,Mus musculus [3],0.85 mM
same,Activity,Mus musculus [4],1.43 mEq/L
same,Activity,Mus musculus [5],21.3 mM
same,Activity,Mus musculus [6],inactive
same,Tmax,[7],0.5 h
same,Cmax,[8],509 ng/mL
same,AUC(0-t),[9],2040 ng·h/mL
same,AUC,Rattus norvegicus [10],2360 ng/mL.hr
same,MRT,[11],2.81 h
same,half-life,[12],2.74 h
same,F,Rattus norvegicus [13],22.8%
same,Tmax,[14],0.5 h
same,Cmax,[15],1120 ng/mL
same,AUC(0-t),[16],4470 ng·h/mL
same,AUC,Rattus norvegicus [17],4974 ng·h/mL
same,MRT,[18],2.71 h
same,half-life,[19],2.39 h
same,clearance,[20],33.5 mL/min/kg
same,IC50,[21],> 40 µM
same,IC50,[22],55.3 µM
same,IC50,Cytochrome P450 3A4,2.25 µM
same,IC50,Cytochrome P450 2C9,Not Active
N#C[C@@H]1C[C@H](F)CN1C(=O)C[C@H](N)Cc1cc(F)c(F)cc1F,Activity,Mus musculus [1],Dose-dependent effect
same,Tmax,[23],0.3 h
same,Cmax,[24],2690 ng/mL
same,AUC(0-t),[25],8840 ng·h/mL
same,AUC,Rattus norvegicus [26],8935 ng·h/mL
same,MRT,[27],3.03 h
same,half-life,[28],2.03 h
same,F,Rattus norvegicus [29],53.2%
same,Tmax,[30],0.3 h
same,Cmax,[31],2710 ng/mL
same,AUC(0-t),[32],5840 ng·h/mL
same,AUC,Rattus norvegicus [33],5870 ng/mL.hr
same,MRT,[34],2.93 h
same,half-life,[35],2.33 h
same,CL(app),Rattus norvegicus [36],57 mL/min/kg
same,IC50,[21],> 40 µM
same,IC50,[22],97.7 µM
same,IC50,Cytochrome P450 3A4,56.5 µM
same,IC50,Cytochrome P450 2C9,Not Active
N#C[C@@H]1CCCN1C(=O)CNC12CC3CC(CC(O)(C3)C1)C2 [VILDAGLIPTIN],Activity,Mus musculus [2],18.5 mM
same,Activity,Mus musculus [3],0.75 mM
same,Activity,Mus musculus [4],1.07 mEq/L
same,Activity,Mus musculus [5],22.2 mM
same,Activity,Mus musculus [6],inactive
